Assay [1] addresses Integrin alpha-IIb/beta-3 (Homo sapiens, UniProt P05106+P08514). Put plainly: Fibrinogen receptor binding affinity was determined by assaying for inhibition of [3H]1 binding to purified Fibrinogen Receptor isolated from human platelets and reconstituted in liposomes. The gist of the method:
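Competition binding of the tritiated ligand [³H]-1 to the fibrinogen receptor glycoprotein complex GPIIb/IIIa, purified from human platelets and reconstituted into liposomes. The read-out is inhibition of radioligand binding.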

The species named for the next assay is Homo sapiens. Nature of the assay: Inhibition of ADP-induced platelet aggregation in human platelet-rich plasma. It counts as functional, organism-based.

The structures appear in SMILES notation.

Integrin alpha-IIb/beta-3, sequence (P05106 27-788 limits assumed): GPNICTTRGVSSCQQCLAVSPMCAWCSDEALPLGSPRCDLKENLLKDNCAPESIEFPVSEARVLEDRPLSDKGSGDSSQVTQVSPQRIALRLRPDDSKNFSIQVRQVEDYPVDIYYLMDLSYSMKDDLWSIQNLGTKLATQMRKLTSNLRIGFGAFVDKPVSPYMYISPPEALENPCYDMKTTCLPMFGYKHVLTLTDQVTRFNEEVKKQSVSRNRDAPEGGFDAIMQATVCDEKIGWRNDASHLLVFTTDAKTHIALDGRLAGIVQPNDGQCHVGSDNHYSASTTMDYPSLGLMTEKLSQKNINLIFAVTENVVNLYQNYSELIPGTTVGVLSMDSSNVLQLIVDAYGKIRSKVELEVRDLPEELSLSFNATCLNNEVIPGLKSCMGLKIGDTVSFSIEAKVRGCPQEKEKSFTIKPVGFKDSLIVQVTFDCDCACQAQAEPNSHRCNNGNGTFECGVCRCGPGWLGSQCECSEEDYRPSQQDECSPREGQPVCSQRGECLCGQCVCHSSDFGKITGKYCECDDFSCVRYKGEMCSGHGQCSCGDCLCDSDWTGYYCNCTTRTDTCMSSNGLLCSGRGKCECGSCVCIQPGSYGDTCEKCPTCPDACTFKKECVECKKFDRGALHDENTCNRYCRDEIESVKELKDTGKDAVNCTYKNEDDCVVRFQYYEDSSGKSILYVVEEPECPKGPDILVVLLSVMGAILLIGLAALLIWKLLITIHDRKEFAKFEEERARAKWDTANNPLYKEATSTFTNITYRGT
Integrin alpha-IIb/beta-3, sequence (P08514 32-887 limits assumed): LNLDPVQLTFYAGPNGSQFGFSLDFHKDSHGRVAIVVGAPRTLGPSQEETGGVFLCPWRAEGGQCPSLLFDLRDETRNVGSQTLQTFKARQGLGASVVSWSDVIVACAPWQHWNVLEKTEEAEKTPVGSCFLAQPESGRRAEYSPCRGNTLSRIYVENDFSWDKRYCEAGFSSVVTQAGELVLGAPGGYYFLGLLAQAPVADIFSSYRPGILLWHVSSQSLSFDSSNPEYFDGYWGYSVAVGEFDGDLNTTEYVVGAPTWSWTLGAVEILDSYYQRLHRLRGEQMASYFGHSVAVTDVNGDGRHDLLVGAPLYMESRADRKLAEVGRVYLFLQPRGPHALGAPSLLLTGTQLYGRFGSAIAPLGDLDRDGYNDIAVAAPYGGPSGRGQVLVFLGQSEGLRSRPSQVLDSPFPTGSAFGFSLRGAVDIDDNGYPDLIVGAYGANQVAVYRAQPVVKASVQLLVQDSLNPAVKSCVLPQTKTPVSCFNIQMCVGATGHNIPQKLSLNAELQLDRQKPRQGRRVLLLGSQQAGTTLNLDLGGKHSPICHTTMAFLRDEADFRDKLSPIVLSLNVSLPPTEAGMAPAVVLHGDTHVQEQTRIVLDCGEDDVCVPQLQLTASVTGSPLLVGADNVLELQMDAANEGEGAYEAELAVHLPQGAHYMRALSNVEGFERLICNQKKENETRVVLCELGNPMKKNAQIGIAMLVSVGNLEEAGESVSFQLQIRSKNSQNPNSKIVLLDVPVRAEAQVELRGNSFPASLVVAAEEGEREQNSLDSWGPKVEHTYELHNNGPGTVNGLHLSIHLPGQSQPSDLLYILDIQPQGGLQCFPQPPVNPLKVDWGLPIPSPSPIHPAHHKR
Integrin alpha-IIb/beta-3, sequence (P08514 891-1039 limits assumed): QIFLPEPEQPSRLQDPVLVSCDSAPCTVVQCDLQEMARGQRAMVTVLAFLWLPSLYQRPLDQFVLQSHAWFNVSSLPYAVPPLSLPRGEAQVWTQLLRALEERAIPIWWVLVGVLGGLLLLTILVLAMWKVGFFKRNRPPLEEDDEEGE

`O=C(O)CC1Nc2cc(C(=O)NCCC3CCNCC3)ccc2CN(CCc2ccccc2)C1=O` (configuration not stated): in assay [1], the Ki (usually the dissociation constant of the complex between target and ligand, obtained from inhibition or displacement) stood at 4.7 nM. For the same compound, the concentration for half-maximal inhibition (IC50) (usually the point on the concentration scale where inhibition reaches its midpoint) in the assay filed under Homo sapiens was found to be 510 nM.

With `O=C(O)CC1Nc2cc(/C=C\CCC3CCNCC3)ccc2CN(CCc2ccccc2)C1=O` (configuration not stated), affinity in assay [1] was put at a Ki of 750 nM. Also, in the assay filed under Homo sapiens, 7400 nM corresponded to half-maximal inhibition (IC50).

Take `N=C(N)c1ccc(NC(=O)c2ccc3c(c2)N[C@@H](CC(=O)O)C(=O)N(CCc2ccccc2)C3)cc1`: in assay [1], the affinity corresponds to a Ki of 2 nM. This compound gave an IC50 in the assay listed under Homo sapiens of 34 nM. Compound `N=C(N)c1ccc(C(=O)Nc2ccc3c(c2)NC(CC(=O)O)CN(CCc2ccccc2)C3=O)cc1` (configuration not stated) gave an IC50 in the assay filed under Homo sapiens of more than 200000 nM.

In assay [1], `CN(C(=O)c1ccc2c(c1)CN(CCC(=O)O)C(=O)CC2)c1ccc(C(=N)N)cc1` yielded an inhibition constant Ki of 22500 nM. This compound showed a concentration for half-maximal inhibition (IC50) in the assay filed under Homo sapiens of more than 200000 nM. Take `N=C(N)c1ccc(NC(=O)c2ccc3c(c2)NC(CC(=O)O)CN(CCc2ccccc2)C3)cc1` (configuration not stated): in assay [1], the Ki was 540 nM. Further, the concentration for half-maximal inhibition (IC50) in the assay listed under Homo sapiens is 3000 nM. With `N=C(N)c1ccc(C(=O)Nc2ccc3c(c2)CN(CC(=O)O)C(=O)NC3)cc1`, it took 23000 nM to reach half-maximal inhibition in the assay filed under Homo sapiens (IC50). On to `N=C(N)c1ccc(NC(=O)c2ccc3c(c2)N[C@H](CC(=O)O)C(=O)N(CCc2ccccc2)C3)cc1`, for which, in assay [1], the inhibitory constant (Ki) was 500 nM. This compound registered a half-inhibitory concentration (IC50) in the assay filed under Homo sapiens of 2200 nM. The like results for `N=C(N)c1ccc(C(=O)Nc2ccc3c(c2)NC(CC(=O)O)C(=O)N(CCc2ccccc2)C3)cc1` (configuration not stated) were, in that order, 2 nM and 130 nM. Regarding `N=C(N)c1ccc(NC(=O)c2cccc(NC(CC(=O)O)C(=O)O)c2)cc1` (configuration not stated), inhibition in the assay listed under Homo sapiens was half-maximal at 4700 nM (IC50). Regarding `O=C(O)CC1Nc2cc(/C=C/CCC3CCNCC3)ccc2CN(CCc2ccccc2)C1=O` (configuration not stated), the Ki in assay [1] is 19 nM. This compound also gave a concentration for half-maximal inhibition (IC50) in the assay listed under Homo sapiens of 175 nM. As for `N=C(N)c1ccc(C(=O)Nc2ccc3c(c2)CN(CC(=O)O)C(=O)CN3)cc1`, the inhibitory constant (Ki) in assay [1] amounted to 1200 nM. Further, the concentration for half-maximal inhibition (IC50) in the assay listed under Homo sapiens worked out at 3100 nM. The like results for `O=C(O)CC1Nc2cc(CCCCC3CCNCC3)ccc2CN(CCc2ccccc2)C1=O` (configuration not stated) were, in that order, 80 nM and 930 nM.

Compound `CN(CCC1CCNCC1)C(=O)c1ccc2c(c1)NC(CC(=O)O)C(=O)N(CCc1ccccc1)C2` (configuration not stated) displayed an inhibitory constant (Ki) in assay [1] of 1.9 nM. In the assay listed under Homo sapiens, half-maximal inhibition (IC50) required 15 nM. For `N=C(N)c1ccc(C(=O)Nc2ccc3c(c2)CN(CCC(=O)O)C(=O)CN3)cc1` the same measures were 290 nM and 2100 nM.

Regarding `N=C(N)c1ccc(NC(=O)c2ccc3c(c2)NC(CC(=O)O)CCC3)cc1` (configuration not stated), 3900 nM corresponded to half-maximal inhibition in the assay listed under Homo sapiens (IC50).

Turning to `CN(C(=O)c1ccc2c(c1)CN(CC(=O)O)C(=O)CC2)c1ccc(C(=N)N)cc1`, in assay [1], the Ki is more than 50000 nM. In the assay listed under Homo sapiens, the 50% inhibitory concentration (IC50) is more than 200000 nM.

The compound `N=C(N)c1ccc(NC(=O)c2ccc3c(c2)NC(CC(=O)O)CN(CCc2ccccc2)C3=O)cc1` (configuration not stated) registered a Ki in assay [1] of 800 nM. In addition, in the assay listed under Homo sapiens, 8300 nM corresponded to half-maximal inhibition (IC50).
